Data from ChEMBL document CHEMBL1157708, “Design, synthesis and primary activity assay of bi- or tri-peptide analogues with the scaffold l-arginine as amino-peptidase N/CD13 inhibitors” (Bioorg Med Chem, 2010).
Where a SMILES comes first, the peptide text is derived from it. [ ]: non-standard residue; d: D form. The star is where a group is joined. Arg(NO2) = N=C(NCCC[C@H](N)C(=O)O)N[N+](=O)[O-]; Boc = CC(C)(C)OC(=O)*; Bz = O=C(c1ccccc1)*; NHOH = ON*

What follows are molecules tested against T1, Aminopeptidase N (Sus scrofa, UniProt P15145) (assay: Inhibition of APN from pig kidney microsomes by spectrophotometry).
T1 sequence (P15145 whole entry): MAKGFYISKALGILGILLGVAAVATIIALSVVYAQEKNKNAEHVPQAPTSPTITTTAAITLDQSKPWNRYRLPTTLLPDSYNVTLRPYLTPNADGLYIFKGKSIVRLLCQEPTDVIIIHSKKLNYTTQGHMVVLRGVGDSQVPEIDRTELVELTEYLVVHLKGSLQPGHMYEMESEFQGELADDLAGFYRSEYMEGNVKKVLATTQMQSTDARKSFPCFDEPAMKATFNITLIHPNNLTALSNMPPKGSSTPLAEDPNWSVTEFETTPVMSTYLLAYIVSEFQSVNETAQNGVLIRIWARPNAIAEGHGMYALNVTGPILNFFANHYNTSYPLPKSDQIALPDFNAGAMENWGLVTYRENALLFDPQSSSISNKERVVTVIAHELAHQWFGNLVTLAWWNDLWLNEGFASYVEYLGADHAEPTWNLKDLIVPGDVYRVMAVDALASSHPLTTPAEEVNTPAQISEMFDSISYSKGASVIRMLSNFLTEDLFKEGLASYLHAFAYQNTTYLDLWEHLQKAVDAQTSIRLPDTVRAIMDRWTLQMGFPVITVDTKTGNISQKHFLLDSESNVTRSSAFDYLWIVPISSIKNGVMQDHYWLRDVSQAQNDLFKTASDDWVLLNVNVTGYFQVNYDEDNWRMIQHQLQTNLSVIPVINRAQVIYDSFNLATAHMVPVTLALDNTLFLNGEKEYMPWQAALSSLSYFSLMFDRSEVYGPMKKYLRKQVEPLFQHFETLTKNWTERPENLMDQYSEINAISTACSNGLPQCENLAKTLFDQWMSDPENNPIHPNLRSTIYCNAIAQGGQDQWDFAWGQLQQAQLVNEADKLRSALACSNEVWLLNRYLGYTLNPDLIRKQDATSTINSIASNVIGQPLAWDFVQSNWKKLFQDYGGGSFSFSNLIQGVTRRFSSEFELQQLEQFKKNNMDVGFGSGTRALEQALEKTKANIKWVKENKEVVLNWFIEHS
Type: tissue-based

Compound	IC50 [µM]
CC(C)[C@H](NC(=O)OC(C)(C)C)C(=O)N[C@@H](CCCNC(N)=N[N+](=O)[O-])C(=O)NO (Boc-Val-[Arg(NO2)]-{NHOH})	201
N=C(NCCC[C@H](NC(=O)[C@@H]1CCCN1C(=O)[C@@H]1CCCN1)C(=O)NO)N[N+](=O)[O-] (H-Pro-Pro-[Arg(NO2)]-{NHOH})	65.2
CC(C)C[C@H](NC(=O)OC(C)(C)C)C(=O)N[C@@H](CCCNC(N)=N[N+](=O)[O-])C(=O)NO	334
CC(C)C[C@H](NC(=O)OC(C)(C)C)C(=O)N[C@@H](C)C(=O)N[C@@H](CCCNC(N)=N[N+](=O)[O-])C(=O)NO (Boc-Leu-Ala-[Arg(NO2)]-{NHOH})	39.5
CC(C)(C)OC(=O)N1CCC[C@H]1C(=O)N1CCC[C@H]1C(=O)N[C@@H](CCCNC(=N)N[N+](=O)[O-])C(=O)NO (Boc-Pro-Pro-[Arg(NO2)]-{NHOH})	42.1
COc1ccc(C(=O)N[C@@H](C)C(=O)N[C@@H](CCCNC(N)=N[N+](=O)[O-])C(=O)NO)cc1	16.3
CC(C)C[C@H](NC(=O)c1ccc(Cl)cc1Cl)C(=O)N[C@@H](CCCNC(N)=N[N+](=O)[O-])C(=O)NO	7.2
CC(C)C[C@H](NC(=O)[C@H](Cc1ccccc1)NC(=O)OC(C)(C)C)C(=O)N[C@@H](CCCNC(=N)N[N+](=O)[O-])C(=O)NO (Boc-Phe-Leu-[Arg(NO2)]-{NHOH})	8.4
CC(C)(C)OC(=O)N1CCC[C@H]1C(=O)N[C@@H](Cc1ccccc1)C(=O)N[C@@H](CCCNC(=N)N[N+](=O)[O-])C(=O)NO (Boc-Pro-Phe-[Arg(NO2)]-{NHOH})	1340
N=C(NCCC[C@H](NC(=O)[C@H](Cc1ccccc1)NC(=O)c1ccc(Cl)cc1Cl)C(=O)NO)N[N+](=O)[O-]	4.3
CC(C)[C@H](NC(=O)c1ccccc1I)C(=O)N[C@@H](CCCNC(N)=N[N+](=O)[O-])C(=O)NO	6.7
CC(C)[C@H](NC(=O)[C@H](Cc1ccccc1)NC(=O)OC(C)(C)C)C(=O)N[C@@H](CCCNC(=N)N[N+](=O)[O-])C(=O)NO (Boc-Phe-Val-[Arg(NO2)]-{NHOH})	33.1
CSCC[C@H](NC(=O)OC(C)(C)C)C(=O)N[C@@H](CCCNC(=N)N[N+](=O)[O-])C(=O)NO (Boc-Met-[Arg(NO2)]-{NHOH})	132
C[C@H](NC(=O)c1ccc(Cl)cc1Cl)C(=O)N[C@@H](CCCNC(N)=N[N+](=O)[O-])C(=O)NO	31.4
CC(C)[C@H](NC(=O)[C@@H](N)Cc1ccccc1)C(=O)N[C@@H](CCCNC(N)=N[N+](=O)[O-])C(=O)NO (H-Phe-Val-[Arg(NO2)]-{NHOH})	98.6
CC(C)C[C@H](NC(=O)c1ccccc1Cl)C(=O)N[C@@H](CCCNC(N)=N[N+](=O)[O-])C(=O)NO	4.8
N=C(NCCC[C@H](NC(=O)[C@H](Cc1ccc(O)cc1)NC(=O)[C@@H]1CCCN1)C(=O)NO)N[N+](=O)[O-] (H-Pro-Tyr-[Arg(NO2)]-{NHOH})	248
CC(C)(C)OC(=O)N1CCC[C@H]1C(=O)N[C@@H](Cc1ccc(O)cc1)C(=O)N[C@@H](CCCNC(=N)N[N+](=O)[O-])C(=O)NO (Boc-Pro-Tyr-[Arg(NO2)]-{NHOH})	436
CC(C)C[C@H](NC(=O)OC(C)(C)C)C(=O)NCC(=O)N[C@@H](CCCNC(N)=N[N+](=O)[O-])C(=O)NO (Boc-Leu-Gly-[Arg(NO2)]-{NHOH})	25.2
NC(=N[N+](=O)[O-])NCCC[C@H](NC(=O)[C@H](Cc1ccccc1)NC(=O)[C@@H]1CCCN1)C(=O)NO (H-Pro-Phe-[Arg(NO2)]-{NHOH})	364
N=C(NCCC[C@H](NC(=O)[C@H](Cc1ccccc1)NC(=O)c1ccccc1)C(=O)NO)N[N+](=O)[O-] (Bz-Phe-[Arg(NO2)]-{NHOH})	4.2

The molecules below were run against 72 kDa type IV collagenase (Homo sapiens, UniProt P08253) (assay: Inhibition of MMP2 by spectrophotometry).
Chain of 72 kDa type IV collagenase (P08253 whole entry): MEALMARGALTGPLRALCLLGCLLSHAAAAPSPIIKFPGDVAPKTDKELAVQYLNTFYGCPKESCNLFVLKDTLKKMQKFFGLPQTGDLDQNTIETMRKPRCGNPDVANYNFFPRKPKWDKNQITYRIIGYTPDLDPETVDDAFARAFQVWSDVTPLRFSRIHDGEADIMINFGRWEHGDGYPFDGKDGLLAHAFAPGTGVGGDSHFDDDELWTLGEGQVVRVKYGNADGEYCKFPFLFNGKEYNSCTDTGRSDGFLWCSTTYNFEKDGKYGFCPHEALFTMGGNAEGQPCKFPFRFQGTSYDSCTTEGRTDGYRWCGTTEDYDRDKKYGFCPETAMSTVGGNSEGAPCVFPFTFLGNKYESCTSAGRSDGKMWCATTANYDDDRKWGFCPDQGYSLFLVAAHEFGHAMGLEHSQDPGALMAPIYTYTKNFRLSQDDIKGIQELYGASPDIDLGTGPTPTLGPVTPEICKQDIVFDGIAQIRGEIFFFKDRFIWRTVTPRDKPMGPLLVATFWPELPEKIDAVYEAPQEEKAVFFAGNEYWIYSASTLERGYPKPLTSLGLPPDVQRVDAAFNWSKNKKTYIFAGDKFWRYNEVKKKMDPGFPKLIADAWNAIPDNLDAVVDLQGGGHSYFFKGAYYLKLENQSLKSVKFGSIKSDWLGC
Procedure, shortened: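 Gelatinase A (MMP-2) with an in-house synthesized substrate and inhibitor, all in 50 mmol/L sodium borate pH 8.5, incubated 30 min at 37 °C. 0.03% TNBS then added and incubated a further 20 min. Absorbance read at 450 nm.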

Compound	IC50 [µM]
CC(C)[C@H](NC(=O)OC(C)(C)C)C(=O)N[C@@H](CCCNC(N)=N[N+](=O)[O-])C(=O)NO (Boc-Val-[Arg(NO2)]-{NHOH})	3460
N=C(NCCC[C@H](NC(=O)[C@@H]1CCCN1C(=O)[C@@H]1CCCN1)C(=O)NO)N[N+](=O)[O-] (H-Pro-Pro-[Arg(NO2)]-{NHOH})	8610
CC(C)C[C@H](NC(=O)OC(C)(C)C)C(=O)N[C@@H](CCCNC(N)=N[N+](=O)[O-])C(=O)NO	5680
CC(C)C[C@H](N)C(=O)NCC(=O)N[C@@H](CCCNC(N)=N[N+](=O)[O-])C(=O)NO (H-Leu-Gly-[Arg(NO2)]-{NHOH})	3630
CC(C)C[C@H](NC(=O)OC(C)(C)C)C(=O)N[C@@H](C)C(=O)N[C@@H](CCCNC(N)=N[N+](=O)[O-])C(=O)NO (Boc-Leu-Ala-[Arg(NO2)]-{NHOH})	2900
CSCCC[C@H](N)C(=O)N[C@@H](CCCNC(=N)N[N+](=O)[O-])C(=O)NO	4200
CC(C)(C)OC(=O)N1CCC[C@H]1C(=O)N1CCC[C@H]1C(=O)N[C@@H](CCCNC(=N)N[N+](=O)[O-])C(=O)NO (Boc-Pro-Pro-[Arg(NO2)]-{NHOH})	8360
COc1ccc(C(=O)N[C@@H](C)C(=O)N[C@@H](CCCNC(N)=N[N+](=O)[O-])C(=O)NO)cc1	8970
CC(C)C[C@H](NC(=O)c1ccc(Cl)cc1Cl)C(=O)N[C@@H](CCCNC(N)=N[N+](=O)[O-])C(=O)NO	1540
CC(C)C[C@H](NC(=O)[C@H](Cc1ccccc1)NC(=O)OC(C)(C)C)C(=O)N[C@@H](CCCNC(=N)N[N+](=O)[O-])C(=O)NO (Boc-Phe-Leu-[Arg(NO2)]-{NHOH})	407
CC(C)(C)OC(=O)N1CCC[C@H]1C(=O)N[C@@H](Cc1ccccc1)C(=O)N[C@@H](CCCNC(=N)N[N+](=O)[O-])C(=O)NO (Boc-Pro-Phe-[Arg(NO2)]-{NHOH})	7900
CC(C)[C@H](N)C(=O)N[C@@H](CCCNC(N)=N[N+](=O)[O-])C(=O)NO (H-Val-[Arg(NO2)]-{NHOH})	428
CC(C)C[C@H](N)C(=O)N[C@@H](C)C(=O)N[C@@H](CCCNC(N)=N[N+](=O)[O-])C(=O)NO (H-Leu-Ala-[Arg(NO2)]-{NHOH})	1710
N=C(NCCC[C@H](NC(=O)[C@H](Cc1ccccc1)NC(=O)c1ccc(Cl)cc1Cl)C(=O)NO)N[N+](=O)[O-]	8140
CC(C)[C@H](NC(=O)c1ccccc1I)C(=O)N[C@@H](CCCNC(N)=N[N+](=O)[O-])C(=O)NO	1780
CC(C)C[C@H](NC(=O)[C@@H](N)Cc1ccccc1)C(=O)N[C@@H](CCCNC(=N)N[N+](=O)[O-])C(=O)NO (H-Phe-Leu-[Arg(NO2)]-{NHOH})	514
CC(C)C[C@H](NC(=O)[C@@H](O)[C@H](N)Cc1ccccc1)C(=O)O [UBENIMEX]	253
CC(C)[C@H](NC(=O)[C@H](Cc1ccccc1)NC(=O)OC(C)(C)C)C(=O)N[C@@H](CCCNC(=N)N[N+](=O)[O-])C(=O)NO (Boc-Phe-Val-[Arg(NO2)]-{NHOH})	447
CSCC[C@H](NC(=O)OC(C)(C)C)C(=O)N[C@@H](CCCNC(=N)N[N+](=O)[O-])C(=O)NO (Boc-Met-[Arg(NO2)]-{NHOH})	1940
C[C@H](NC(=O)c1ccc(Cl)cc1Cl)C(=O)N[C@@H](CCCNC(N)=N[N+](=O)[O-])C(=O)NO	1760
CC(C)[C@H](NC(=O)[C@@H](N)Cc1ccccc1)C(=O)N[C@@H](CCCNC(N)=N[N+](=O)[O-])C(=O)NO (H-Phe-Val-[Arg(NO2)]-{NHOH})	3160
CC(C)C[C@H](N)C(=O)N[C@@H](CCCNC(=N)N[N+](=O)[O-])C(=O)NO	5310
CC(C)C[C@H](NC(=O)c1ccccc1Cl)C(=O)N[C@@H](CCCNC(N)=N[N+](=O)[O-])C(=O)NO	630
N=C(NCCC[C@H](NC(=O)[C@H](Cc1ccc(O)cc1)NC(=O)[C@@H]1CCCN1)C(=O)NO)N[N+](=O)[O-] (H-Pro-Tyr-[Arg(NO2)]-{NHOH})	7590
CC(C)(C)OC(=O)N1CCC[C@H]1C(=O)N[C@@H](Cc1ccc(O)cc1)C(=O)N[C@@H](CCCNC(=N)N[N+](=O)[O-])C(=O)NO (Boc-Pro-Tyr-[Arg(NO2)]-{NHOH})	4520
CC(C)C[C@H](NC(=O)OC(C)(C)C)C(=O)NCC(=O)N[C@@H](CCCNC(N)=N[N+](=O)[O-])C(=O)NO (Boc-Leu-Gly-[Arg(NO2)]-{NHOH})	2980
NC(=N[N+](=O)[O-])NCCC[C@H](NC(=O)[C@H](Cc1ccccc1)NC(=O)[C@@H]1CCCN1)C(=O)NO (H-Pro-Phe-[Arg(NO2)]-{NHOH})	8050
N=C(NCCC[C@H](NC(=O)[C@H](Cc1ccccc1)NC(=O)c1ccccc1)C(=O)NO)N[N+](=O)[O-] (Bz-Phe-[Arg(NO2)]-{NHOH})	1650
